# Measurements reported in ChEMBL document CHEMBL1122079, “Tryptophan analogues. 1. Synthesis and antihypertensive activity of positional isomers” (1982).
# Columns and labels:
# Rattus norvegicus [1] = test: Antihypertensive activity in renal hypertensive rats 4 hr after oral administration (10 mg/Kg); assay type: functional
# In short: (§1)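 Renal hypertensive rats (5 or 10 per group), 10 mg/kg given orally. Systolic pressure measured indirectly by tail occluding cuff with pulse sensor, once before dosing as control and again at 1, 2, 4, 6 and 8 h. Values are changes in mean systolic pressure from control (mmHg). Significance of control vs posttreatment assessed by Wilcoxon's signed rank test (p < 0.05).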
# Rattus norvegicus [2] = test: Antihypertensive activity in renal hypertensive rats 2 hr after oral administration (10 mg/Kg); assay type: functional; in short: as §1
# Rattus norvegicus [3] = test: Antihypertensive activity in renal hypertensive rats 6 hr after oral administration (10 mg/Kg); assay type: functional; in short: as §1
# Rattus norvegicus [4] = test: Antihypertensive activity in renal hypertensive rats 1 hr after oral administration (10 mg/Kg); assay type: functional; in short: as §1
# Rattus norvegicus [5] = test: Antihypertensive activity in renal hypertensive rats 8 hr after oral administration (10 mg/Kg); assay type: functional; in short: as §1
# Felis catus [6] = test: Change in blood pressure in normotensive anesthetized cat.; assay type: functional
# In short: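 Normotensive cats of either sex (2-4 kg) anesthetized with α-chloralose (80 mg/kg iv). Trachea, femoral artery and jugular vein cannulated. Compound given iv at 10 mg/kg, with 1 mg/kg iv used in one case. Mean blood pressure recorded by pressure transducer before and 30 min after dosing, reported as decrease in mmHg.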
# Felis catus [7] = test: Control blood pressure in normotensive anesthetized cat at dose 10 mg/Kg iv
Compound,BP (Rattus norvegicus [1]),BP (Rattus norvegicus [2]),BP (Rattus norvegicus [3]),BP (Rattus norvegicus [4]),BP (Rattus norvegicus [5]),BP (Felis catus [6]),control BP (Felis catus [7])
COc1ccc2[nH]cc(C(CN)C(=O)OC(C)C)c2c1.Cl (configuration not stated),13 mmHg,-1 mmHg,7 mmHg,7 mmHg,13 mmHg,-48 mmHg,181 mmHg
N[C@@H](Cc1c[nH]c2ccccc12)C(=O)O [TRYPTOPHAN],-15 mmHg,-9 mmHg,-4 mmHg,-12 mmHg,0 mmHg,-22 mmHg,165 mmHg
CCOC(=O)C(C)(N)Cc1c[nH]c2ccc(O)cc12 (configuration not stated),14 mmHg,-7 mmHg,22 mmHg,-2 mmHg,6 mmHg,9 mmHg,142 mmHg
NCC(C(=O)O)c1c[nH]c2cc(Cl)ccc12 (configuration not stated),-6 mmHg,-5 mmHg,-14 mmHg,-4 mmHg,-9 mmHg,-2 mmHg,179 mmHg
CCOC(=O)NCC(c1nnn[nH]1)c1c[nH]c2ccc(OC)cc12 (configuration not stated),0 mmHg,2 mmHg,2 mmHg,-2 mmHg,0 mmHg,5 mmHg,160 mmHg
COC(=O)CC(CN)c1c[nH]c2ccccc12 (configuration not stated),2 mmHg,-11 mmHg,-7 mmHg,-1 mmHg,-1 mmHg,-4 mmHg,184 mmHg
CCCCCOC(=O)C(CN)c1c[nH]c2ccc(OC)cc12.Cl (configuration not stated),-3 mmHg,-11 mmHg,-11 mmHg,-7 mmHg,-4 mmHg,2 mmHg,148 mmHg
NCC(C(=O)O)c1c[nH]c2ccccc12 (configuration not stated),-10 mmHg,-8 mmHg,-13 mmHg,-6 mmHg,-8 mmHg,-10 mmHg,153 mmHg
COC(=O)C(CN(C)C)c1c[nH]c2ccccc12 (configuration not stated),2 mmHg,0 mmHg,11 mmHg,-2 mmHg,1 mmHg,-35 mmHg,145 mmHg
COC(=O)C(CN(C)C)c1c[nH]c2ccc(OC)cc12.O=C(O)C(=O)O (configuration not stated),1 mmHg,-2 mmHg,14 mmHg,-9 mmHg,13 mmHg,-35 mmHg,167 mmHg
COC(=O)C(CN)c1c[nH]c2ccc(OC)cc12.Cl (configuration not stated) [INDORENATE HYDROCHLORIDE],-38 mmHg,-71 mmHg,-10 mmHg,-85 mmHg,2 mmHg,-82 mmHg,162 mmHg
COc1ccc2[nH]cc(C(CN)c3nnn[nH]3)c2c1 (configuration not stated),-2 mmHg,5 mmHg,3 mmHg,-2 mmHg,13 mmHg,-4 mmHg,167 mmHg
CCOC(=O)CC(c1nnn[nH]1)c1c[nH]c2ccc(OC)cc12 (configuration not stated),-25 mmHg,-21 mmHg,-16 mmHg,-16 mmHg,-11 mmHg,-11 mmHg,136 mmHg
COC(=O)C(CN)c1c[nH]c2ccc(Br)cc12.Cl (configuration not stated),6 mmHg,-10 mmHg,8 mmHg,-6 mmHg,7 mmHg,-35 mmHg,125 mmHg
COC(=O)CC(CN)c1c[nH]c2cc(Cl)ccc12 (configuration not stated),-3 mmHg,-4 mmHg,-11 mmHg,2 mmHg,-6 mmHg,-10 mmHg,158 mmHg
CCOC(=O)CC(c1nnn[nH]1)c1c[nH]c2cccc(Cl)c12 (configuration not stated),-5 mmHg,-12 mmHg,-2 mmHg,-4 mmHg,4 mmHg,-35 mmHg,135 mmHg
COC(=O)C(c1c[nH]c2ccc(OC)cc12)C(C)N (configuration not stated),-3 mmHg,-3 mmHg,3 mmHg,-6 mmHg,2 mmHg,–,–
Cl.NCC(C(=O)O)c1c[nH]c2ccc(Br)cc12 (configuration not stated),0 mmHg,-5 mmHg,5 mmHg,-12 mmHg,0 mmHg,-15 mmHg,115 mmHg

Compound,BP (Rattus norvegicus [1]),BP (Rattus norvegicus [2]),BP (Rattus norvegicus [3]),BP (Rattus norvegicus [4]),BP (Rattus norvegicus [5]),BP (Felis catus [6]),control BP (Felis catus [7])
CCOC(=O)C(CNC(C)=O)c1cn(C(=O)OCC)c2cc(Cl)ccc12 (configuration not stated),-12 mmHg,-12 mmHg,-7 mmHg,-18 mmHg,-3 mmHg,-2 mmHg,165 mmHg
COc1ccc2[nH]cc(C(CNC(C)=O)C(=O)O)c2c1 (configuration not stated),-24 mmHg,-18 mmHg,-28 mmHg,-16 mmHg,-8 mmHg,-14 mmHg,154 mmHg
COC(=O)C(N)Cc1c[nH]c2ccc(OC)cc12 (configuration not stated),-8 mmHg,4 mmHg,4 mmHg,-7 mmHg,-1 mmHg,-12 mmHg,136 mmHg
COC(=O)C(CN)c1cn(C)c2ccc(OC)cc12.Cl (configuration not stated),3 mmHg,-6 mmHg,1 mmHg,-5 mmHg,7 mmHg,20 mmHg,165 mmHg
COC(=O)CC(CN)c1c[nH]c2ccc(OC)cc12 (configuration not stated),-6 mmHg,-15 mmHg,-13 mmHg,-14 mmHg,-12 mmHg,-25 mmHg,166 mmHg
COC(=O)C(CN)c1c(C)[nH]c2ccc(OC)cc12.Cl (configuration not stated),-8 mmHg,-2 mmHg,-8 mmHg,2 mmHg,-3 mmHg,1 mmHg,164 mmHg
CCOC(=O)CC(c1nnn[nH]1)c1c[nH]c2ccccc12 (configuration not stated),-27 mmHg,-22 mmHg,-22 mmHg,-4 mmHg,-7 mmHg,2 mmHg,168 mmHg
CCCOc1ccc2[nH]cc(C(CN)C(=O)OC)c2c1.Cl (configuration not stated),8 mmHg,6 mmHg,9 mmHg,-6 mmHg,5 mmHg,–,150 mmHg
COC(=O)C(CN)c1c[nH]c2ccc(Cl)cc12.Cl (configuration not stated),0 mmHg,-5 mmHg,2 mmHg,-8 mmHg,5 mmHg,-61 mmHg,160 mmHg
CCOC(=O)CC(c1nnn[nH]1)c1c[nH]c2cc(Cl)ccc12 (configuration not stated),-4 mmHg,2 mmHg,-17 mmHg,-5 mmHg,-11 mmHg,-20 mmHg,175 mmHg
CCOC(=O)CC(CNC(C)=O)c1c[nH]c2ccccc12 (configuration not stated),-7 mmHg,-11 mmHg,-6 mmHg,-8 mmHg,-2 mmHg,-21 mmHg,169 mmHg
CCOC(=O)C(N)Cc1c[nH]c2ccc(O)cc12 (configuration not stated),2 mmHg,-5 mmHg,2 mmHg,-14 mmHg,1 mmHg,-24 mmHg,156 mmHg
CCOC(=O)C(CNC(C)=O)c1cn(C(=O)OCC)c2ccc(OC)cc12 (configuration not stated),-21 mmHg,-12 mmHg,-20 mmHg,-15 mmHg,-14 mmHg,0 mmHg,195 mmHg
NCC(CC(=O)O)c1c[nH]c2cc(Cl)ccc12 (configuration not stated),-9 mmHg,5 mmHg,-9 mmHg,2 mmHg,-2 mmHg,5 mmHg,160 mmHg
NCC(C(=O)O)c1c[nH]c2ccc(F)cc12 (configuration not stated),-27 mmHg,-26 mmHg,-15 mmHg,-19 mmHg,0 mmHg,-25 mmHg,180 mmHg
COc1ccc2[nH]cc(C(CN)CO)c2c1.O=C(O)C(=O)O (configuration not stated),4 mmHg,-15 mmHg,-8 mmHg,-13 mmHg,0 mmHg,–,–
NCC(CC(=O)O)c1c[nH]c2ccccc12 (configuration not stated),-3 mmHg,-3 mmHg,-14 mmHg,-11 mmHg,1 mmHg,-11 mmHg,152 mmHg
COC(=O)C(CN)c1c[nH]c2ccc(O)cc12.Cl (configuration not stated),4 mmHg,1 mmHg,0 mmHg,7 mmHg,7 mmHg,-85 mmHg,135 mmHg
